Laboratory results as given in ChEMBL document CHEMBL5137029, “Chemically Tuning Resveratrol for the Effective Killing of Gram-Positive Pathogens” (J Nat Prod, 2022).
Converted amounts (≈) assume the structure as drawn. The source made the active and inactive calls. The rule behind the calls is not given here.

How the values were obtained:
Bacillus cereus [1] = assay: Antibacterial activity against Bacillus cereus ATCC 10987 incubated for 20 hrs by CLSI based broth microdilution method; type: functional
[2] = Antibacterial activity against Clostridium-ihumii AP5 incubated for 24 hrs by CLSI based broth microdilution method; type: functional
Clostridium beijerinckii = assay: Antibacterial activity against Clostridium beijerinckii B504 incubated for 24 hrs by CLSI based broth microdilution method; type: functional
Enterococcus faecalis [3] = assay: Antibacterial activity against Enterococcus faecalis LMG 08222 incubated for 20 hrs by CLSI based broth microdilution method; type: functional
Clostridioides difficile = assay: Antibacterial activity against Clostridium difficile CECT531 incubated for 24 hrs by CLSI based broth microdilution method; type: functional
Clostridium botulinum = assay: Antibacterial activity against Clostridium botulinum CECT551 incubated for 24 hrs by CLSI based broth microdilution method; type: functional
Bacillus cereus [4] = assay: Antibacterial activity against Bacillus cereus ATCC 14579 incubated for 20 hrs by CLSI based broth microdilution method; type: functional
Staphylococcus aureus [5] = assay: Antibacterial activity against Staphylococcus aureus LMG 10147 incubated for 20 hrs by CLSI based broth microdilution method; type: functional
Enterococcus faecalis [6] = assay: Antibacterial activity against Enterococcus faecalis LMG 16216 incubated for 20 hrs by CLSI based broth microdilution method; type: functional
Clostridium perfringens = assay: Antibacterial activity against Clostridium perfringens CECT376 incubated for 24 hrs by CLSI based broth microdilution method; type: functional
Enterococcus faecalis [7] = assay: Antibacterial activity against Enterococcus faecalis V583 incubated for 20 hrs by CLSI based broth microdilution method; type: functional
Clostridium tetani = assay: Antibacterial activity against Clostridium tetani CECT 4629 incubated for 24 hrs by CLSI based broth microdilution method; type: functional
Staphylococcus aureus [8] = assay: Antibacterial activity against Staphylococcus aureus LMG 8224 incubated for 20 hrs by CLSI based broth microdilution method; type: functional
Staphylococcus aureus [9] = assay: Antibacterial activity against Staphylococcus aureus LMG 15975 incubated for 20 hrs by CLSI based broth microdilution method; type: functional
Bacillus cereus [10] = assay: Inhibition of electron transport chain in Bacillus cereus ATCC 10987 by measuring reduction of resazurin upto 120 min by resazurin dye based assay; conditions: DDE = dose-dependent effect
Procedure, shortened: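 B. cereus grown in LB to OD600 1, washed and resuspended in cMHB at OD600 0.2 with 100 μg/mL resazurin. Compounds added at the indicated concentrations; resorufin fluorescence (ex/em 550/590 nm) read every 5 min for 125 min. CCCP at 400, 200, 100 μM positive control; untreated cells and medium with resazurin negative controls; triplicate.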

Bacillus cereus [11] = assay: Antibacterial activity against Bacillus cereus ATCC 10987 assessed as membrane potential change at 0.5 to 2X MIC incubated for 20 mins by DiSC3(5) staining based assay; type: functional, organism-based
Procedure, shortened: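 B. cereus grown in LB to OD600 1, washed in glucose-HEPES pH 7.4, OD600 0.5, loaded with 2 μM DiSC3(5) for 20 min at 37 °C for baseline. […] Gramicidin S positive control; untreated cells and dye-only medium negative controls; triplicate.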

Staphylococcus aureus [12] = assay: Bactericidal activity against Staphylococcus aureus LMG 8224 at […] measured upto 24 hrs by CLSI based broth microdilution method; type: functional, organism-based; conditions: dose 128.0 µM
Bacillus cereus [13] = assay: Bactericidal activity against Bacillus cereus ATCC 10987 at 64 uM measured upto 24 hrs by CLSI based broth microdilution method; type: functional, organism-based
Procedure, shortened: (§1)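 Each well then used as a 10% inoculum into fresh cMHB and incubated at 37 °C for 24 h. No regrowth in the MIC range was scored bactericidal, regrowth bacteriostatic. Triplicate.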

Bacillus cereus [14] = assay: Antibacterial activity against Bacillus cereus ATCC 10987 assessed as decrease in membrane integrity at 2x MIC incubated for 18 hrs by propidium iodide staining assay; type: functional, organism-based
Procedure, shortened: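 B. cereus grown 18 h in LB at 37 °C, washed in 5 mM HEPES pH 7.4 + 5 mM glucose, OD600 0.5, loaded with 10 μg/mL propidium iodide for 10 min. […] Gramicidin S positive control; triplicate.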

Enterococcus faecalis [15] = assay: Bactericidal activity against Enterococcus faecalis V583 at 32 uM measured upto 24 hrs by CLSI based broth microdilution method; type: functional, organism-based; procedure, shortened: as §1
Enterococcus faecalis [16] = assay: Bactericidal activity against Enterococcus faecalis V583 at 16 uM measured upto 24 hrs by CLSI based broth microdilution method; type: functional, organism-based; procedure, shortened: as §1
Staphylococcus aureus [17] = assay: Bactericidal activity against Staphylococcus aureus LMG 8224 at 16 uM measured upto 24 hrs by CLSI based broth microdilution method; type: functional, organism-based; procedure, shortened: as §1
Staphylococcus aureus [18] = assay: Bactericidal activity against Staphylococcus aureus LMG 8224 measured upto 24 hrs by CLSI based broth microdilution method; type: functional; procedure, shortened: as §1
Bacillus cereus [19] = assay: Bactericidal activity against Bacillus cereus ATCC 10987 at 16 uM measured upto 24 hrs by CLSI based broth microdilution method; type: functional, organism-based; procedure, shortened: as §1
Enterococcus faecalis [20] = assay: Bactericidal activity against Enterococcus faecalis V583 measured upto 24 hrs by CLSI based broth microdilution method; type: functional; procedure, shortened: as §1
Bacillus cereus [21] = assay: Bactericidal activity against Bacillus cereus ATCC 10987 measured upto 24 hrs by CLSI based broth microdilution method; type: functional; procedure, shortened: as §1
Bacillus cereus [22] = assay: Antibacterial activity against Bacillus cereus ATCC 10987 assessed as reduction in intracellular ATP levels measured upto 120 min by BacTiter-Glo luminescent cell viability assay; type: functional, organism-based
Procedure, shortened: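 B. cereus grown in LB to OD600 1, washed in G-HEPES, resuspended in cMHB at OD600 0.25, treated with 32 μM compound at 37 °C. At 30, 60, 120 min samples mixed with BacTiter-Glo, 5 min room temperature, luminescence read. ATP normalized to OD600, as % of untreated control. CCCP 100 μM positive control; triplicate.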

Enterococcus faecalis [23] = assay: Bactericidal activity against Enterococcus faecalis V583 at […] measured upto 24 hrs by CLSI based broth microdilution method; type: functional, organism-based; conditions: dose 128.0 µM
Erythrocyte = assay: Hemolytic activity in human erythrocytes at […] incubated for 1 hrs; type: toxicity, cell-based; conditions: erythrocyte, 1 h, […]
Bacillus cereus [24] = assay: Bactericidal activity against Bacillus cereus ATCC 10987 at […] measured upto 24 hrs by CLSI based broth microdilution method; type: functional, organism-based; conditions: dose 128.0 µM

With `CCCCOc1cc(O)cc(/C=C/c2ccc(O)cc2)c1` the MIC (Bacillus cereus [1]) was 32 µM (≈ 9.1 µg/mL), the MIC [2] was 64 µM (≈ 18.2 µg/mL) and the MIC (Clostridium beijerinckii) was 26.6 µM (≈ 7.56 µg/mL). The MIC (Enterococcus faecalis [3]) was 128 µM (≈ 36.4 µg/mL), the MIC (Clostridioides difficile) was 64 µM (≈ 18.2 µg/mL) and the MIC (Clostridium botulinum) was 32 µM (≈ 9.1 µg/mL). It also gave an MIC (Bacillus cereus [4]) of 32 µM (≈ 9.1 µg/mL), an MIC (Staphylococcus aureus [5]) of 64 µM (≈ 18.2 µg/mL) and an MIC (Enterococcus faecalis [6]) of 128 µM (≈ 36.4 µg/mL). It also gave an MIC (Clostridium perfringens) of 64 µM (≈ 18.2 µg/mL), an MIC (Enterococcus faecalis [7]) of 128 µM (≈ 36.4 µg/mL) and an MIC (Clostridium tetani) of 16 µM (≈ 4.55 µg/mL). For the same molecule, the MIC (Staphylococcus aureus [8]) was 64 µM (≈ 18.2 µg/mL) and the MIC (Staphylococcus aureus [9]) was 32 µM (≈ 9.1 µg/mL).
For `CC(C)[Si](Oc1ccc(/C=C/c2cc(O)cc(O)c2)cc1)(C(C)C)C(C)C`, the inhibition (Bacillus cereus [10]) was “Dde”, the Activity (Bacillus cereus [11]) was “Active” and the Activity (Staphylococcus aureus [12]) was “Active”. For the same molecule, the Activity (Bacillus cereus [13]) was “Active”, the Activity (Bacillus cereus [14]) was “Active” and the Activity (Enterococcus faecalis [15]) was “Active”.
With `CC(C)[Si](Oc1cc(O)cc(/C=C/c2ccc(O)cc2)c1)(C(C)C)C(C)C` the Activity (Enterococcus faecalis [16]) was “Active”, the Activity (Staphylococcus aureus [17]) was “Active” and the MIC (Staphylococcus aureus [18]) was 32 µM (≈ 12.3 µg/mL). The Activity (Bacillus cereus [19]) was “Active”, the MIC (Enterococcus faecalis [20]) was 32 µM (≈ 12.3 µg/mL) and the Activity (Bacillus cereus [11]) was “Active”. The Activity (Bacillus cereus [14]) was “Active”, the MIC (Bacillus cereus [21]) was 32 µM (≈ 12.3 µg/mL) and the Activity (Bacillus cereus [22]) was “Active”.
For GENTAMICIN, the MIC (Bacillus cereus [1]) was 4 µM, the MIC (Clostridioides difficile) was over 32 µM and the MIC (Clostridium perfringens) was over 32 µM. It also gave an MIC (Enterococcus faecalis [7]) of over 32 µM and an MIC (Staphylococcus aureus [8]) of 1 µM.
With `Oc1ccc(/C=C/c2cc(O)cc(O)c2)cc1` [RESVERATROL] the Activity (Enterococcus faecalis [23]) was “Active”, the Activity (Erythrocyte) was “Non-Toxic” and the Activity (Bacillus cereus [11]) was “Active”. For the same molecule, the Activity (Bacillus cereus [24]) was “Active” and the Activity (Staphylococcus aureus [12]) was “Active”.
